One block for each molecule: values may come before it. Where a SMILES comes first, the peptide text is derived from it. [ ]: non-standard residue; d: D form. The star is where a group is joined. Abu(1-amidino-4-piperidyl) = N=C(N)N1CCC(CC[C@H](N)C(=O)O)CC1; Gly(1-amidinopiperidin-4-yl) = N=C(N)N1CCC([C@H](N)C(=O)O)CC1; FITC = O=C1OC2(c3ccc(O)cc3Oc3cc(O)ccc32)c2ccc(NC(=S)*)cc21; DTPA = O=C(O)CN(CCN(CC(=O)O)CC(=O)O)CCN(CC(=O)O)CC(=O)*; Gly(piperidin-4-yl) = N[C@H](C(=O)O)C1CCNCC1; Tle = CC(C)(C)[C@H](N)C(=O)O
Legend:
Mus musculus [1] = assay: Biodistribution of [111In]-DTPA-NT in HT-29 tumor implanted SCID mice spleen at 1 hr postinjection; format: ADME, organism-based; conditions: in vivo
Summary of the method: (§1)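 Male SCID mice bore HT29 xenografts from 1 × 10^6 cells given s.c. in both rear flanks. Tumours reached about 0.3 g by day 14. Under Metofane anaesthesia, mice received 20 μL (10 μCi) of 111In-DTPA-NT analogue (1400 Ci/mmol) via the jugular vein. Groups of n = 3 were killed by cervical dislocation at 1 and 4 h. Blood and tissues were gamma-counted and reported as %ID/g ± SE.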

Mus musculus [2] = assay: Biodistribution of [111In]DTPA-NT in HT-29 tumor implanted SCID mice blood at 4 h postinjection; format: ADME, organism-based; conditions: in vivo; summary of the method: as §1
Mus musculus [3] = assay: Biodistribution of [111In]-DTPA-NT in HT-29 tumor implanted SCID mice pancreas at 4 h postinjection; format: ADME, organism-based; conditions: in vivo; summary of the method: as §1
Mus musculus [4] = assay: Biodistribution of [111In]DTPA-NT in HT-29 tumor implanted SCID mice liver at 4 h postinjection; format: ADME, organism-based; conditions: in vivo; summary of the method: as §1
Mus musculus [5] = assay: Biodistribution of [111In]-DTPA-NT in HT-29 tumor implanted SCID mice muscle at 4 hr postinjection LSA administration; format: ADME, organism-based, Muscle tissue; conditions: in vivo
Summary of the method: (§2)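 Receptor-blocking (low specific activity) arm in male SCID mice with s.c. HT29 flank xenografts of about 0.3 g. Two animals received the same activity (10 μCi, jugular vein) diluted with cold NT to 0.5 Ci/mmol. Tissues were collected after cervical dislocation, radioassayed, and expressed as %ID/g.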

Mus musculus [6] = assay: Biodistribution of [111In]DTPA-NT in HT-29 tumor implanted SCID mice muscle at 4 h postinjection; format: ADME, organism-based, Muscle tissue; conditions: in vivo; summary of the method: as §1
Mus musculus [7] = assay: Biodistribution of [111In]-DTPA-NT in HT-29 tumor implanted SCID mice liver at 4 hr postinjection LSA administration; format: ADME, organism-based; conditions: in vivo; summary of the method: as §2
Mus musculus [8] = assay: Biodistribution of [111In]DTPA-NT in HT-29 tumor implanted SCID mice blood at 1 h postinjection; format: ADME, organism-based; conditions: in vivo; summary of the method: as §1
Mus musculus [9] = assay: Biodistribution of [111In]DTPA-NT in HT-29 tumor implanted SCID mice muscle at 1 h postinjection; format: ADME, organism-based, Muscle tissue; conditions: in vivo; summary of the method: as §1
Mus musculus [10] = assay: Biodistribution of [111In]-DTPA-NT in HT-29 tumor implanted SCID mice tumor at 4 hr postinjection; format: ADME, organism-based; conditions: in vivo; summary of the method: as §1
Mus musculus [11] = assay: Biodistribution of [111In]DTPA-NT in HT-29 tumor implanted SCID mice kidneys at 1 h postinjection; format: ADME, organism-based, Kidney; conditions: in vivo; summary of the method: as §1
Mus musculus [12] = assay: Biodistribution of [111In]-DTPA-NT in HT-29 tumor implanted SCID mice blood at 4 hr postinjection LSA administration; format: ADME, organism-based; conditions: in vivo; summary of the method: as §2
Mus musculus [13] = assay: Biodistribution of [111In]DTPA-NT in HT-29 tumor implanted SCID mice tumor at 4 h postinjection LSA administration; format: ADME, organism-based; conditions: in vivo; summary of the method: as §2
Mus musculus [14] = assay: Biodistribution of [111In]DTPA-NT in HT-29 tumor implanted SCID mice kidneys at 4 h postinjection; format: ADME, organism-based, Kidney; conditions: in vivo; summary of the method: as §1
Mus musculus [15] = assay: Biodistribution of [111In]DTPA-NT in HT-29 tumor implanted SCID mice tumor at 1 h postinjection; format: ADME, organism-based; conditions: in vivo; summary of the method: as §1
Mus musculus [16] = assay: Biodistribution of [111In]-DTPA-NT in HT-29 tumor implanted SCID mice pancreas at 4 hr postinjection LSA administration; format: ADME, organism-based; conditions: in vivo; summary of the method: as §2
Mus musculus [17] = assay: Biodistribution of [111In]DTPA-NT in HT-29 tumor implanted SCID mice liver at 1 h postinjection; format: ADME, organism-based; conditions: in vivo; summary of the method: as §1
[18] = molecular target: Neurotensin receptor type 1 (Homo sapiens, UniProt P30989); assay: Binding affinity towards neurotensin receptor in membranes prepared from HT-29 cell line, relative to [111In]-labeled neurotensin peptide
Mus musculus [19] = assay: Biodistribution of [111In]-DTPA-NT in HT-29 tumor implanted SCID mice kidneys at 4 hr postinjection LSA administration; format: ADME, organism-based, Kidney; conditions: in vivo; summary of the method: as §2
Mus musculus [20] = assay: Biodistribution of [111In]-DTPA-NT in HT-29 tumor implanted SCID mice spleen at 4 hr postinjection LSA administration; format: ADME, organism-based; conditions: in vivo; summary of the method: as §2
Mus musculus [21] = assay: Biodistribution of [111In]DTPA-NT in HT-29 tumor implanted SCID mice pancreas at 1 h postinjection; format: ADME, organism-based; conditions: in vivo; summary of the method: as §1
Mus musculus [22] = assay: Biodistribution of [111In]DTPA-NT in HT-29 tumor implanted SCID mice spleen at 4 h postinjection; format: ADME, organism-based; conditions: in vivo; summary of the method: as §1

Chain of Neurotensin receptor type 1 (P30989 whole entry): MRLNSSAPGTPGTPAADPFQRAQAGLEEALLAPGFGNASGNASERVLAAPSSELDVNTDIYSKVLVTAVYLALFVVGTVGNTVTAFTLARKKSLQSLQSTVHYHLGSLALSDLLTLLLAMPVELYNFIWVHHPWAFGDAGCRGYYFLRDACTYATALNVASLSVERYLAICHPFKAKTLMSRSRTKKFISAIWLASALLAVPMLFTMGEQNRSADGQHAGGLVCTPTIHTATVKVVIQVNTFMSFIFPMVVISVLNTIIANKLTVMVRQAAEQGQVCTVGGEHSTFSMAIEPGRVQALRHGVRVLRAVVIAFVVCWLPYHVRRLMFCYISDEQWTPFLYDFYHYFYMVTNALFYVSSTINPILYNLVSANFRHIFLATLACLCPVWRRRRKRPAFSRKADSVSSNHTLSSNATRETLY

IC50 [18]: 6.3 nM
SMILES: CC(C)C[C@H](NC(=O)[C@@H](NC(=O)[C@H](Cc1ccc(O)cc1)NC(=O)[C@@H]1CCCN1C(=O)[C@H](CCCNC(=N)N)NC(=O)[C@H](CCC1CCN(C(=N)N)CC1)NC(=O)[C@@H]1CCCN1C(=O)[C@@H](CCCCN)NC(=O)CN(CCN(CCN(CC(=O)O)CC(=O)O)CC(=O)O)CC(=O)O)C(C)(C)C)C(=O)O ({DTPA}-[dK]P[Abu(1-amidino-4-piperidyl)]RPY[Tle]L-OH)

IC50 ([18]; ht-29): 0.5 nM
SMILES: CC(C)C[C@H](NC(=O)[C@@H](NC(=O)[C@H](Cc1ccc(O)cc1)NC(=O)[C@@H]1CCCN1C(=O)[C@H](CCCN=C(N)N)NC(=O)[C@@H](NC(=O)[C@@H]1CCCN1C(=O)[C@@H](NC(=S)Nc1ccc2c(c1)C(=O)OC21c2ccc(O)cc2Oc2cc(O)ccc21)C1CCNCC1)C1CCN(C(=N)N)CC1)C(C)(C)C)C(=O)O ({FITC}-[Gly(piperidin-4-yl)]P[Gly(1-amidinopiperidin-4-yl)]RPY[Tle]L-OH)

IC50 ([18]; ht-29): 0.6 nM
SMILES: CC[C@H](C)[C@H](NC(=O)[C@H](Cc1ccc(O)cc1)NC(=O)[C@@H]1CCCN1C(=O)[C@H](CCCN=C(N)N)NC(=O)[C@@H](NC(=O)[C@@H]1CCCN1C(=O)[C@H](N)CCCCNC(=S)Nc1ccc2c(c1)C(=O)OC21c2ccc(O)cc2Oc2cc(O)ccc21)C1CCN(C(=N)N)CC1)C(=O)N[C@@H](CC(C)C)C(=O)O

IC50 ([18]; ht-29): 10.2 nM
SMILES: CC[C@H](C)[C@H](NC(=O)[C@H](Cc1ccc(O)cc1)NC(=O)[C@@H]1CCCN1C(=O)[C@H](CCCN=C(N)N)NC(=O)[C@H](CCc1ccnc(N)n1)NC(=O)[C@@H]1CCCN1C(=O)[C@@H](CCCCN)NC(=O)CN(CCN(CCN(CC(=O)O)CC(=O)O)CC(=O)O)CC(=O)O)C(=O)N[C@@H](CC(C)C)C(=O)O

The remaining lines, values behind:

SMILES: CC(C)C[C@H](NC(=O)[C@@H](NC(=O)[C@H](Cc1ccc(O)cc1)NC(=O)[C@@H]1CCCN1C(=O)[C@H](CCCN=C(N)N)NC(=O)[C@@H](NC(=O)[C@@H]1CCCN1C(=O)[C@@H](NC(=O)CN(CCN(CCN(CC(=O)O)CC(=O)O)CC(=O)O)CC(=O)O)C1CCNCC1)C1CCN(C(=N)N)CC1)C(C)(C)C)C(=O)O ({DTPA}-[Gly(piperidin-4-yl)]P[Gly(1-amidinopiperidin-4-yl)]RPY[Tle]L-OH)
ID/g tissue (Mus musculus [1]): 0.18%
ID/g tissue (Mus musculus [2]): 0.03%
ID/g tissue (Mus musculus [3]): 0.03%
ID/g tissue (Mus musculus [4]): 0.133%
ID/g tissue (Mus musculus [5]): 0.03%
ID/g tissue (Mus musculus [6]): 0.021%
ID/g tissue (Mus musculus [7]): 0.168%
ID/g tissue (Mus musculus [8]): 0.416%
ID/g tissue (Mus musculus [9]): 0.092%
ID/g tissue (Mus musculus [10]): 2.177%
ID/g tissue (Mus musculus [11]): 6.141%
ID/g tissue (Mus musculus [12]): 0.027%
ID/g tissue (Mus musculus [13]): 0.263%
ID/g tissue (Mus musculus [14]): 4.841%
ID/g tissue (Mus musculus [15]): 2.831%
ID/g tissue (Mus musculus [16]): 0.051%
ID/g tissue (Mus musculus [17]): 0.203%
IC50 [18]: 0.3 nM
ID/g tissue (Mus musculus [19]): 5.725%
ID/g tissue (Mus musculus [20]): 0.088%
ID/g tissue (Mus musculus [21]): 0.152%
ID/g tissue (Mus musculus [22]): 0.085%

SMILES: CC(C)C[C@H](NC(=O)[C@@H](NC(=O)[C@H](Cc1ccc(O)cc1)NC(=O)[C@@H]1CCCN1C(=O)[C@H](CCCN=C(N)N)NC(=O)[C@@H](NC(=O)[C@@H]1CCCN1C(=O)[C@@H](CCCCN)NC(=O)CN(CCN(CCN(CC(=O)O)CC(=O)O)CC(=O)O)CC(=O)O)C1CCN(C(=N)N)CC1)C(C)(C)C)C(=O)O
IC50 ([18]; ht-29): 0.4 nM

SMILES: CC(C)C[C@H](NC(=O)[C@@H](NC(=O)[C@H](Cc1ccc(O)cc1)NC(=O)[C@@H]1CCCN1C(=O)[C@@H](NC(=O)[C@@H](NC(=O)[C@@H]1CCCN1C(=O)[C@@H](CCCCN)NC(=O)CN(CCN(CCN(CC(=O)O)CC(=O)O)CC(=O)O)CC(=O)O)C1CCN(C(=N)N)CC1)C1CCNCC1)C(C)(C)C)C(=O)O
IC50 ([18]; ht-29): 59.6 nM

SMILES: CC(C)(C)[C@H](NC(=O)[C@H](Cc1ccc(O)cc1)NC(=O)[C@@H]1CCCN1C(=O)[C@H](CCCN=C(N)N)NC(=O)[C@@H](NC(=O)[C@@H]1CCCN1C(=O)[C@@H](CCCCN)NC(=O)CN(CCN(CCN(CC(=O)O)CC(=O)O)CC(=O)O)CC(=O)O)C1CCN(C(=N)N)CC1)C(=O)N[C@@H](CC1CCCCC1)C(=O)O
IC50 [18]: 11.7 nM

Source: ChEMBL document CHEMBL1144933, “Novel bioactive and stable neurotensin peptide analogues capable of delivering radiopharmaceuticals and molecular beacons to tumors” (J Med Chem, 2003)
